Assay outcomes: PubChem, several laboratories
MBD2 DNA inh: blocks human MBD2 binding to methylated DNA; Q9UBB5; AID 686964; TR-FRET, MBD2 binding to methylated oligonucleotide; 0.31% of 370,000 active; inhibition, % at 4.4 µM; in the data active = inhibition above about 13%
Target sequence (Q9UBB5 whole entry, looked up): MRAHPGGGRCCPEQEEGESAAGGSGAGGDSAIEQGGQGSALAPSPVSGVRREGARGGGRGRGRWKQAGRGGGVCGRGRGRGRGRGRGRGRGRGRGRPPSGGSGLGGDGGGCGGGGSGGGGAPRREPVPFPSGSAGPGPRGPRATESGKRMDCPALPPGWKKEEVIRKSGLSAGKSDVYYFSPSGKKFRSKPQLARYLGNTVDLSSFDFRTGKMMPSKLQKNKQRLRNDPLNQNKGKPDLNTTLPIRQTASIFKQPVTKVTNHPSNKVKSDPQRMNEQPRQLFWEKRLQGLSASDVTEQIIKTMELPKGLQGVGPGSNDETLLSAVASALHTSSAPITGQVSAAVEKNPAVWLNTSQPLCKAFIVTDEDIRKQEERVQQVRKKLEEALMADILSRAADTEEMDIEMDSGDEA
DNMT1 block: DNMT1 (human) enzyme inhibition; DNMT1 molecular beacon, Hinp1I cleavage, fluorescence; inhibition (reported as % activation of signal), % at 10 µM; 0.83% of 360,000 active; AID 588458; in the data active = inhibition above about 50%
UHRF1 binding: human UHRF1 methylated DNA binding inhibitors | inhibition, % at 4.4 µM | UHRF1 binding to methylated oligo, TR-FRET | Q96T88 | 0.75% of 370,000 active; in the data active = inhibition above about 21%;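 also: UHRF1 SRA domain binding a hemimethylated CpG hairpin DNA probe; 0% = median of test compound wells and 100% = reference inhibitor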
Pemphigus Ab inh: human desmoglein-3 autoantibody binding inhibition | DSG3-coupled beads, scFv-anti-DSG3-GFP binding, flow cytometry; stronger effect = lower value | 0.48% of 310,000 active | binding (percent of control), % at 10 µM;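 active = binding more than 3 SD below its plate's average and above zero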;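 also: hits lower antibody fragment binding to DSG3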
SUMO1 PPI mod: SUMO1-SIM interaction modulation; inhibition, % at 20 µM; SUMO1 binding to a labelled peptide, TR-FRET, 1 h; 0.33% of 360,000 active; in the data active = inhibition above about 37%
Target sequence (P63165 whole entry, looked up): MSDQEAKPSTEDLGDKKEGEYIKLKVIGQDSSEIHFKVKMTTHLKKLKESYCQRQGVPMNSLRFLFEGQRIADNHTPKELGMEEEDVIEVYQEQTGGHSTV
NS3 helicase inh: HCV NS3 helicase inhibition. 0.56% of 290,000 active. NS3 helicase DNA unwinding, Cy5 molecular beacon fluorescence. inhibition, % at 10.9 µM;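 active = inhibition above the mean of all tested compounds plus 3 SD, set per campaign, cut at about 35% in these data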;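 also: 0% = DMSO wells and 100% = thioflavine S control wells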
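Assay system: hepatitis C virus NS3 helicase domain fragment enzyme. Also added: annealed dual-labelled DNA beacon duplex, ATP-started. Timing: 1 h reaction at 25 °C, ATP-initiated. Technique: Cy5 fluorescence at 0 and 60 min, beacon hairpin quenching. Evaluation: % inhibition of unwinding. Replication: one well per compound.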
Beacon interf DR: counter-screen for DNMT1 inhibitors: spectral interference, dose response; shares compounds with DNMT1 block; molecular beacon fluorescence; IC50, µM; 200 tested, under 10 active; call rule not given here
DNMT1 confirm: confirmation of human DNMT1 inhibitors; inhibition, % at 10 µM; shares compounds with DNMT1 block; AID 602385; 8% of 2,300 active; DNMT1 molecular beacon HinP1I cleavage, fluorescence;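 active = average inhibition of at least 30% in the single-concentration confirmation test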
DNMT1 interf: beacon fluorescence artifact counter-screen | 1% of 2,300 active | shares compounds with DNMT1 block | AID 602387 | activation (fluorescence interference), % at 10 µM | DNMT1 molecular beacon spectral interference counterscreen, fluorescence 485/520;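 active = activation of at least 30% at 10 µM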;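 also: DNMT1 catalytic domain with a HinP1I cleavage step and a FAM/dabcyl DNA beacon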
Numbers without * were called inactive; nt = not tested or not shown. Only some compounds are listed: those with a hit (about 2.5% of all), similar ones and a draw of the others.

SMILES | MBD2 DNA inh | DNMT1 block | UHRF1 binding | Pemphigus Ab inh | SUMO1 PPI mod | NS3 helicase inh | DNMT1 confirm | DNMT1 interf | others
CCCn1c(=O)c2sccc2n2c(CCCC(=O)NCc3ccco3)nnc12 | 2.5 | 77.3* | 3.9 | 91.4 | 8.2 | 13.9 | 1.2 | 2.3
Nc1cc(N)nc(SCC(=O)c2ccccc2)n1 | 6.1 | -13.9 | -0.8 | 96.4 | 6.9 | -7.1 | nt | nt
COc1ccc(N2Cc3cccc(C(=O)N4CCN(C(=O)c5ccco5)CC4)c3C2=O)cc1 | 3.3 | 80.3* | 10.4 | 98.0 | 9.3 | 5.7 | 29.4 | -1.8 | Beacon interf DR=>99
Cc1ccc(Cl)cc1N1CCN(C(=O)CN(c2ccccc2)S(=O)(=O)N(C)C)CC1 | 3.4 | 65.3* | 3.9 | 102.5 | 5.6 | 0.5 | 2.6 | 0.6
CC1CCCCC1NC(=O)c1cncc(Br)c1 (stereo not drawn) | 1.6 | 0.4 | -0.3 | 100.6 | 3.1 | 3.7 | nt | nt
O=c1c(Cl)c(Cl)cnn1-c1ccccc1 | -1.1 | 5.7 | 5.3 | 103.0 | -9.2 | 0.2 | nt | nt
Nc1ccccc1C(=O)NCCCN1CCN(c2cccc(Cl)c2)CC1 | -3.6 | 0.0 | -2.0 | 113.1 | 0.0 | nt | nt | nt
Cc1cccc(Nc2nnc(SCC(=O)NC(=O)CN3CCCC3=O)s2)c1 | -1.2 | 3.4 | 4.1 | 103.7 | 3.4 | nt | nt | nt
CC1(C)Cc2c(C#N)c(NCCCO)nc(-c3ccccc3)c2CO1 | 4.0 | 65.5* | 0.1 | 98.8 | 0.9 | -3.9 | -1.3 | 4.1
O=C(O)CSc1cc(C(=O)c2ccccc2O)cn2c(=O)c3c4c(sc3nc12)CCCC4 | 0.5 | 73.4* | 1.1 | 89.8 | 35.4 | 21.9 | 60.6* | 0.1 | Beacon interf DR=>99
COc1ccc(C(=O)Nc2cccc(-c3ccc4nncn4n3)c2)cc1OC | -5.3 | -3.7 | -0.8 | 97.0 | -12.9 | 1.7 | nt | nt
O=C(CSc1cccc[n+]1[O-])Nc1cc2c(cc1Cl)C(=O)c1ccccc1C2=O | 3.2 | 92.1* | 2.9 | 77.9 | 41.1* | -4.6 | 2.0 | -10.4
Cc1ccc(C(=O)OCC(=O)NN2C(=O)NC3(CCC(C)CC3)C2=O)cc1 (stereo not drawn) | -0.6 | 3.8 | -0.6 | 101.9 | 1.2 | nt | nt | nt
Cc1cc(C(=O)NCc2ccc(C(=O)O)o2)c(C)o1 | nt | 77.6* | nt | 97.3 | 4.1 | 0.9 | 7.8 | 2.0
Cc1cc(F)ccc1S(=O)(=O)N1CCCOC1CNC(=O)C(=O)NCCc1ccco1 (stereo not drawn) | -5.6 | -4.0 | -4.2 | 104.0 | -2.0 | nt | nt | nt
COc1cc(CCc2ccccc2)c(C(=O)O)c(O)c1C/C=C(/C)CCC=C(C)C | 3.7 | 61.1* | -3.7 | 101.7 | 77.2* | nt | 84.5* | -8.5 | Beacon interf DR=>99
CC1(C(=O)NS(=O)(=O)C2CC2)CCCN(C(=O)c2cccc(Cl)c2)C1 (stereo not drawn) | -5.2 | 65.1* | 1.5 | nt | 1.1 | nt | 2.0 | 0.6
O=CC(O)C1OC(=O)C(O)C1O (stereo not drawn) | 4.4 | 89.8* | 15.6 | 85.8* | 10.6 | nt | 44.2* | 4.5 | Beacon interf DR=>99
CCc1nc(Nc2ccc(OC)c(OC)c2)c2nnn(Cc3ccccc3Cl)c2n1 | -4.3 | 105.2* | -1.3 | 109.0 | 0.4 | -3.0 | 1.7 | 6.4
CCCCCn1c(=NC(C)=O)c(C#N)cc2c(=O)n3ccccc3nc21 | -1.3 | 78.3* | -1.1 | 97.9 | -12.3 | 12.3 | 2.1 | 1.9
Cc1ncc(CO)c(/C=N/NC(=O)c2ccc(Br)cc2)c1O | nt | nt | nt | nt | nt | -1.1 | nt | nt
CCOC(=O)CNC(=O)CCc1nnc2ccc(N3CCC(C)CC3)nn12 | -1.0 | 1.3 | 1.4 | 90.5 | -1.3 | 2.8 | nt | nt
NC(=O)c1ncn([C@@H]2O[C@H](CNCc3cccn3-c3ccncc3)[C@@H](O)[C@H]2O)n1 | -2.3 | 3.1 | -0.6 | 110.5 | 1.1 | nt | nt | nt
COc1ccc(C2=C(c3ccc([N+](=O)[O-])cc3)C(=O)OC2)cc1 | -1.1 | 1.7 | 1.2 | 109.5 | -3.6 | 3.9 | nt | nt
CCCCn1c(=NC(C)=O)c(C#N)cc2c(=O)n3cccc(C)c3nc21 | 2.0 | 63.6* | -2.5 | 88.9 | -3.8 | nt | 0.3 | 1.8
